Laboratory results published in PMC10580252 (Experimental and Therapeutic Medicine, 2023).

Legend:
[1] = Pharmacokinetics studies in rats; format: in vivo; conditions: male, SD, rat, plasma, po, 50 mg/kg
[2] = tested on: Hep3B-luc in situ transplanted tumours; experiment: Antitumour activity in Hep3B-luc orthotopic xenograft model; format: in vivo, BALB/c nude mice; conditions: intragastric 50 mg/kg ART once daily for 24 days, n=3
Method in brief: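 Female BALB/c nude mice, 6-8 weeks, received 3x10^6 Hep3B-luc cells in 0.02 ml PBS:Matrigel (1:1) in the left hepatic lobe. They were randomized into four groups (including untreated control) once tumour fluorescence reached ~10^7. Test formulations were given intragastrically once daily for 24 days. Tumour signal and body weight were measured twice weekly. Inhibition = (ROIcontrol−ROIdrug)/ROIcontrol ×100% from mean tumour signals.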

HepG2 cells = experiment: Cellular uptake of NR-labelled NPs, flow cytometry; format: cell-based; conditions: HepG2, NR 50 µg/ml, 0.5, 1 or 4 h
Method in brief: (§1)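 Cells were seeded at 2x10^5 per well and cultured 24 h. They were co-incubated with Nile red-labelled nanoparticles at equal Nile red 50 µg/ml, then washed thrice with cold PBS and incubated a further 0.5, 1 or 4 h. Intracellular fluorescence was read by flow cytometry. Controls were untreated cells, free Nile red, and Nile red in unmodified PEG-PLGA nanoparticles.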

A549 cells = experiment: Cellular uptake of NR-labelled NPs, flow cytometry; format: cell-based; conditions: A549, NR 50 µg/ml, 0.5, 1 or 4 h
Method in brief: as §1

[3] = Hepatoma-targeted and bio-distribution detection; format: in vivo, BALB/c nude mice; conditions: tumour model mice, intragastric NR 20 mg/kg

Row | AUC(0-inf) [1] | AUC(0-t) [1] | Cmax [1] | MRT [1] | Tmax [1] | half-life [1] | In vivo NR fluorescence in whole body and liver [3] | SMILES | Bioluminescence (ROI) (PG-21) [2] | Cellular fluorescence (uptake) (HepG2 cells) | Cellular fluorescence (uptake) (A549 cells)
1 | 2540 ng·h/mL | 2540 ng·h/mL | 4580 ng/mL | 30 min | 15 min | 15 min |  | C[C@H]1[C@H](OC(=O)CCC(=O)O)O[C@@H]2O[C@@]3(C)CC[C@H]4[C@H](C)CC[C@@H]1[C@@]24OO3 [ART, Artesunate] | 4.49±0.55 x10^9 photons/sec |  | 
2 |  |  |  |  |  |  | lower fluorescence levels at 2 h | CCN(CC)c1ccc2nc3c4ccccc4c(=O)cc-3oc2c1 [NR, Nile red] |  | little fluorescence | little fluorescence
